≈ marks a conversion by molar mass, not a printed value.
Columns and labels:
Mus musculus [1] = species: Mus musculus; assay: Mouse protection tests for effective dose against Streptococcus pneumoniae 6303 ((erythromycin susceptible strain)) infected mice; type: functional
Streptococcus pneumoniae [2] = assay: Cell free inhibiting activity against Streptococcus pneumoniae 1813 (methylated ribosomes for transcription/translation assay); type: functional
Streptococcus pneumoniae [3] = assay: Cell free inhibiting activity against Streptococcus pneumoniae 5635(Wild type ribosomes for transcription/translation assay); type: functional
Outline: (§1)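 Cell-free coupled transcription/translation assay using bacterial ribosome S-30 extracts. Wild-type ribosomes were isolated from the erythromycin-susceptible strain S. pneumoniae 5635. Inhibition is reported as IC50 (µM).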

Staphylococcus aureus [4] = assay: Minimum against Staphylococcus aureus 10649 (erythromycin susceptible strain); type: functional
Outline: (§2)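 MICs were determined by agar dilution following National Committee for Clinical Laboratory Standards recommendations. Values are in µg/mL.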

Mus musculus [5] = species: Mus musculus; assay: Mouse protection tests for effective dose against Staphylococcus aureus 10649 ((erythromycin susceptible strain)) infected mice; type: functional
Streptococcus pneumoniae [6] = assay: Minimum against Streptococcus pneumoniae 6303 (erythromycin susceptible strain); type: functional
Outline: (§3)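 Whole-cell MIC determined by agar dilution following National Committee for Clinical Laboratory Standards recommendations; values expressed in µg/mL.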

[7] = Minimum inhibitory concentration against Streptococcus pyogenes PIU2548 efflux; type: functional; outline: as §2
Streptococcus pneumoniae [8] = assay: Cell free inhibiting activity against erythromycin-susceptible strain Streptococcus pneumoniae 5635 (Wild type ribosomes for transcription/translation assay); type: functional; outline: as §1
Staphylococcus aureus [9] = assay: Minimum inhibitory concentration against Staphylococcus aureus A 5177 MLSB-i; type: functional; outline: as §2
[10] = Minimum inhibitory concentration against Streptococcus pyogenes 930MLSB; type: functional; outline: as §2
Staphylococcus aureus [11] = assay: Minimum inhibitory concentration against Staphylococcus aureus A 5278 MLSB-c; type: functional; outline: as §2
Streptococcus pneumoniae [12] = assay: Cell free inhibiting activity against MLSB-resistant strain Streptococcus pneumoniae 1813 (methylated ribosomes for transcription/translation assay)
Staphylococcus aureus [13] = assay: Minimum inhibitory concentration against Staphylococcus aureus ATCC 6538PEry-S; type: functional; conditions: ATCC 6538P; outline: as §2
[14] = Minimum inhibitory concentration againstH. influenzae DILL Amp-R; type: functional; conditions: Haemophilus influenzae; outline: as §3
Streptococcus pneumoniae [15] = assay: Minimum inhibitory concentration against Streptococcus pneumoniae ATCC 6303 Ery-S; type: functional; outline: as §2
[16] = Minimum inhibitory concentration against Streptococcus pneumoniae 5737 MLSB; type: functional; outline: as §2
Streptococcus pneumoniae [17] = assay: Cell free inhibiting activity against MLSB-resistant strain Streptococcus pneumoniae 1813 (methylated ribosomes for transcription/translation assay); remark: listed apart in the source
Streptococcus pneumoniae [18] = assay: Minimum inhibitory concentration against Streptococcus pneumoniae 5649 efflux; type: functional; outline: as §2
[19] = Minimum inhibitory concentration against Streptococcus pyogenes EES 61 Ery-S; type: functional; outline: as §2
Streptococcus pneumoniae [20] = assay: Cell free inhibiting activity against erythromycin-susceptible strain Streptococcus pneumoniae 5635 (Wild type ribosomes for transcription/translation assay)
Streptococcus pneumoniae [21] = assay: Minimum inhibitory concentration against Streptococcus pneumoniae 6303 (erythromycin susceptible strain); type: functional; outline: as §2
Staphylococcus aureus [22] = assay: Minimum inhibitory concentration against Staphylococcus aureus 10649 (erythromycin susceptible strain); type: functional; outline: as §2
[23] = Minimum inhibitory concentration against Haemophilus influenzae DILL Amp-R; type: functional; outline: as §2
Mus musculus [24] = species: Mus musculus; assay: Effective dose against Streptococcus pneumoniae 6303 (erythromycin susceptible strain); type: functional

SMILES | MIC [7] [µg/mL] | MIC (Staphylococcus aureus [9]) [µg/mL] | MIC [10] [µg/mL] | MIC (Staphylococcus aureus [11]) [µg/mL] | IC50 (Streptococcus pneumoniae [12]) [nM] | MIC (Staphylococcus aureus [13]) [µg/mL] | MIC (Streptococcus pneumoniae [15]) [µg/mL] | MIC [16] [µg/mL] | MIC (Streptococcus pneumoniae [18]) [µg/mL] | MIC [19] [µg/mL] | IC50 (Streptococcus pneumoniae [20]) [nM] | MIC (Streptococcus pneumoniae [21]) [µg/mL] | MIC (Staphylococcus aureus [22]) [µg/mL] | MIC [23] [µg/mL] | ED50 (Mus musculus [1]) [mg/kg] | IC50 (Streptococcus pneumoniae [2]) [nM] | IC50 (Streptococcus pneumoniae [3]) [nM] | ED50 (Mus musculus [5]) [mg/kg] | IC50 (Streptococcus pneumoniae [8]) [nM] | MIC [14] [µg/mL] | further results
CC[C@H]1OC(=O)[C@H](C)[C@@H](O[C@H]2C[C@@](C)(OC)[C@@H](O)[C@H](C)O2)[C@H](C)[C@@H](O[C@@H]2O[C@H](C)C[C@H](N(C)C)[C@H]2O)[C@](C)(OC)C[C@@H](C)C(=O)[C@H](C)[C@@H](O)[C@]1(C)O [CLARITHROMYCIN] |  |  |  |  |  |  |  |  |  |  |  |  |  |  | 27.9 | > 500000 | 90 | 16.7 |  |  | MIC (Staphylococcus aureus [4]): 0.2 µg/mL (≈ 0.267 µM); MIC (Streptococcus pneumoniae [6]): 0.03 µg/mL (≈ 0.0401 µM)
CC[C@H]1OC(=O)[C@H](C)[C@@H](O[C@H]2C[C@@](C)(OC)[C@@H](O)[C@H](C)O2)[C@H](C)[C@@H](O[C@@H]2O[C@H](C)C[C@H](N(C)C)[C@H]2O)[C@](C)(O)C[C@@H](C)C(=O)[C@H](C)[C@@H](O)[C@]1(C)O [ERYTHROMYCIN] | 16 (≈ 21.8 µM) | 6.2 (≈ 8.45 µM) | > 128 | > 100 |  | 0.2 (≈ 0.273 µM) | 0.06 (≈ 0.0818 µM) | > 128 | 32 (≈ 43.6 µM) | 0.06 (≈ 0.0818 µM) |  |  |  |  |  |  |  |  | 120 | 8 (≈ 10.9 µM) | IC50 (Streptococcus pneumoniae [17]): > 500000 nM
CC[C@H]1OC(=O)[C@H](C)C(=O)[C@H](C)[C@@H](O[C@@H]2O[C@H](C)C[C@H](N(C)C)[C@H]2O)[C@](C)(OC/C=C/c2cnc3cccnc3c2)C[C@@H](C)C(=O)[C@H](C)[C@H]2NC(=O)O[C@@]21C | 0.5 (≈ 0.652 µM) | 0.05 (≈ 0.0652 µM) | 2 (≈ 2.61 µM) | > 100 | 25000 | 0.05 (≈ 0.0652 µM) | 0.015 (≈ 0.0196 µM) | 0.25 (≈ 0.326 µM) | 1 (≈ 1.3 µM) | 0.03 (≈ 0.0391 µM) | 100 | 0.015 (≈ 0.0196 µM) | 0.05 (≈ 0.0652 µM) | 2 (≈ 2.61 µM) | 17.3 |  |  | 12.5 |  |  | 
CC[C@H]1OC(=O)[C@H](C)C(=O)[C@H](C)[C@@H](O[C@@H]2O[C@H](C)C[C@H](N(C)C)[C@H]2O)[C@](C)(OC/C=C/c2ccc3nccnc3c2)C[C@@H](C)C(=O)[C@H](C)[C@H]2NC(=O)O[C@@]21C | 0.25 (≈ 0.326 µM) | 0.1 (≈ 0.13 µM) | 1 (≈ 1.3 µM) | > 100 | 40000 | 0.1 (≈ 0.13 µM) | 0.015 (≈ 0.0196 µM) | 0.25 (≈ 0.326 µM) | 0.5 (≈ 0.652 µM) | 0.03 (≈ 0.0391 µM) | 80 | 0.015 (≈ 0.0196 µM) | 0.1 (≈ 0.13 µM) | 2 (≈ 2.61 µM) | 33.1 |  |  | < 6.25 |  |  | 

Continued, in another order:

MIC [7] [µg/mL] | MIC (Staphylococcus aureus [9]) [µg/mL] | MIC [10] [µg/mL] | MIC (Staphylococcus aureus [11]) [µg/mL] | IC50 (Streptococcus pneumoniae [12]) [nM] | MIC (Staphylococcus aureus [13]) [µg/mL] | MIC (Streptococcus pneumoniae [15]) [µg/mL] | MIC [16] [µg/mL] | MIC (Streptococcus pneumoniae [18]) [µg/mL] | MIC [19] [µg/mL] | IC50 (Streptococcus pneumoniae [20]) [nM] | MIC (Streptococcus pneumoniae [21]) [µg/mL] | MIC (Staphylococcus aureus [22]) [µg/mL] | MIC [23] [µg/mL] | SMILES | ED50 (Mus musculus [1]) [mg/kg] | IC50 (Streptococcus pneumoniae [2]) [nM] | IC50 (Streptococcus pneumoniae [3]) [nM] | ED50 (Mus musculus [5]) [mg/kg] | IC50 (Streptococcus pneumoniae [8]) [nM] | MIC [14] [µg/mL] | further results
64 (≈ 82.7 µM) | 12.5 (≈ 16.1 µM) | > 128 | > 100 | > 500000 | 0.78 (≈ 1.01 µM) |  |  |  |  |  |  |  |  | C=CCO[C@]1(C)C[C@@H](C)C(=O)[C@H](C)[C@@H](O)[C@](C)(O)[C@@H](CC)OC(=O)[C@H](C)[C@@H](O[C@H]2C[C@@](C)(OC)[C@@H](O)[C@H](C)O2)[C@H](C)[C@H]1O[C@@H]1O[C@H](C)C[C@H](N(C)C)[C@H]1O |  |  |  |  | 150 | 32 (≈ 41.3 µM) | 
 |  |  |  |  |  |  |  |  |  |  | 0.12 (≈ 0.16 µM) | 0.78 (≈ 1.04 µM) |  | CC[C@H]1OC(=O)[C@H](C)[C@@H](O[C@H]2C[C@@](C)(OC)[C@@H](O)[C@H](C)O2)[C@H](C)[C@@H](O[C@@H]2O[C@H](C)C[C@H](N(C)C)[C@H]2O)[C@](C)(O)C[C@@H](C)CN(C)[C@H](C)[C@@H](O)[C@]1(C)O [AZITHROMYCIN] |  | > 500000 | 170 | 24.8 |  |  | ED50 (Mus musculus [24]): 18.8 mg/kg
